# ABCB6 inh 2 – blocks the human ABCB6 transporter; AID 602162; actives 0.19% (n = 360,000); fluorescence ratio to DMSO, % at 10 µM; K562-ABCB6 porphyrin accumulation, flow cytometry, 1 h; active compounds read low;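 active = fluorescence ratio to DMSO below 75%, the collection mean minus 3 SD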;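 note: signal is porphyrin accumulated inside mitochondria; 100% equals median channel fluorescence of DMSO control wells; lower ratio means ABCB6 inhibition with less porphyrin fluorescence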
# Exocytosis inh – blocks lytic granule exocytosis; TALL-104 LAMP-1 surface exposure, flow cytometry; cells stimulated with thapsigargin and PMA; inhibition, % at 10 µM; actives 0.66% (n = 360,000); AID 651702;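 active = inhibition above about 55%, limit read from the data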
# MT1-MMP act inh – inhibitors of human MT1-MMP activation; P50281; HT1080 RFP-PRO-GFP cells, GFP/RFP ratio fluorescence, overnight; percent of plate control window, DMSO zero; GFP/RFP ratio change, % at 20 µM; actives 0.061% (n = 360,000);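 active = GFP/RFP ratio change of at least 30% with cell ATP level not reduced by more than half and red fluorescence within 50% of control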
#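 Material: RFP-PRO-GFP reporter HT1080 cells. Dosing: single-point 20 µM compound, 1% DMSO. Controls: DMSO and RFP-L50D-GFP cell wells. Timing: cells overnight before dosing, compound overnight, 37 °C, 5% CO2. Measure: GFP/RFP fluorescence ratio.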
# DAGLB inh – blocks human DAGLB lipase activity; HEK293T DAGLB membrane lysate, EnzChek fluorogenic substrate; inhibition, % at 5.17 µM; actives 0.059% (n = 340,000); AID 504411; in the data active = inhibition above about 34%;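 note: 0% = enzyme with vehicle and 100% = wells lacking enzyme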
# FGF22 binding – shifts melting point of recombinant human FGF22. Q9HCT0. recombinant FGF22 thermal shift, SYPRO orange fluorescence; percent of sucrose octasulfate shift, DMSO zero. activity (Tm shift, normalised), % at 9.99 µM. actives 1.5% (n = 340,000);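 active = mean Tm shift, scaled 0 neutral to 100 positive control, at about 1.3% or above, every replicate too, limit read from the data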
# VLA-4 inh – inhibition in a human VLA-4 binding assay | actives 0.2% (n = 330,000) | VLA-4 expressing cells, ligand binding flow cytometry | inhibition, % (about 7 µM as worked out from the volumes in the protocol); in the data active = inhibition above about 50%
# DAGLB inh conf – DAGLB (human) inhibition, confirmation screen; shares compounds with DAGLB inh; HEK293T DAGLB membrane lysate, EnzChek fluorogenic substrate; inhibition, % at 5.17 µM; actives 73% (n = 190); AID 504445;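 active = mean inhibition over triplicate wells above a set limit taken from the primary lipase screen, cut at about 34% in these data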;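 note: 0% = DAGLB with DMSO and 100% = wells lacking DAGLB enzyme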
# An asterisk follows results filed as active; i = inactive; . = no result given. Rows were chosen to be rich in hits. Some 2% of all compounds tested hit in one or more screens of this group.
SMILES,ABCB6 inh 2,Exocytosis inh,MT1-MMP act inh,DAGLB inh,FGF22 binding,VLA-4 inh,DAGLB inh conf
CN(C)c1ccc(/C=C/c2ccc3c4ccccc4ccc3[n+]2-c2ccccc2)cc1,i,-28,57,35*,0,.,61*
O=C(O)c1cc(S(=O)(=O)Nc2cc(Cl)ccc2Oc2ccccc2)ccc1O,100,14,-3,39*,.,-5,38*
Cc1cc(C)c(Nc2cc(S(=O)(=O)O)c(N)c3c2C(=O)c2ccccc2C3=O)c(C)c1,103,-12,23,80*,.,14,86*
CN(C)c1ccc(N=Nc2ccc(S(=O)(=O)O)cc2)c2ccccc12,98,24,18,48*,.,4,52*
COc1ccc(OC)c(NC(=O)CSc2nnc(CNC(=O)c3ccccc3F)o2)c1,104,-4,-1,36*,0,1,-6
Cc1ccc(C2=C(O)C(=O)C(c3ccc(C)cc3)=C(O)C2=O)cc1,82,3,-3,60*,0,.,25
COc1ccccc1/C=N\Nc1ccccc1[N+](=O)[O-],98,-2,9,35*,0,-7,37*
O=C(O)c1ccccc1NS(=O)(=O)c1ccc(NNC(=S)Nc2ccc(OC(F)F)cc2)c([N+](=O)[O-])c1,96,-1,8,52*,.,.,67*
CCCC#Cc1cnc2c(c1)C(=O)N([C@H](C)CO)C[C@@H](C)[C@H](CN(C)C(=O)C1CCOCC1)O2,.,.,.,.,0,.,.
Cc1ccc(-n2c(O)c(/C=N/Nc3ccc(S(=O)(=O)N4CCOCC4)cc3[N+](=O)[O-])c3ccccc3c2=O)c(C)c1,91,0,-8,35*,0,0,46*
COC(=O)c1cc2c(-c3ccccc3)cc3ccccn3c-2c1C(=O)OC,106,3,-11,37*,.,11,30
CCc1ccc(NC(=S)Nc2ccc(S(=O)(=O)Nc3ncccn3)cc2)cc1,93,-2,2,54*,42,-4,-1
CCOc1ccc(Nc2nnc(SCc3nc4ccccc4c(=O)[nH]3)s2)cc1,101,-3,-4,60*,41,-6,74*
CCOc1cc(/C=C2\N=C(SCC)SC2=O)cc([N+](=O)[O-])c1OC(C)=O,150,-2,-2,50*,.,20,37*
COc1ccc2c3c(n(C)c2c1)[C@H](CO)NCC31CCN(C(=O)CC2CC2)CC1,.,.,.,.,0,.,.
O=[N+]([O-])c1ccc(N2CCN(c3ccc(F)cc3)CC2)cc1,89,19,22,55*,0,4,99*
O=C(N[C@@H]1CC[C@H](CCNS(=O)(=O)c2ccccc2)O[C@@H]1CO)c1cccc(F)c1,.,.,.,.,0,.,.
O=C1S/C(=C\c2ccc(O)c([N+](=O)[O-])c2)C(=O)N1c1ccccc1Cl,91,2,9,36*,1,-1,45*
C[C@H]1CN([C@@H](C)CO)S(=O)(=O)c2ccc(C3=CCCC3)cc2O[C@H]1CN(C)CC1CC1,.,.,.,.,0,.,.
C=CCn1c(O)c(C2=c3ccccc3=NC2=O)sc1=Nc1ccc(O)cc1,94,20,17,36*,0,20,34
Cc1noc(C)c1NC(=O)N(C)C[C@@H]1OCCCC[C@H](C)Oc2ccc(NC(=O)C3CCCCC3)cc2C(=O)N([C@@H](C)CO)C[C@H]1C,.,.,.,.,0,.,.
NC(=O)CN1C(=O)C(=O)N(Cc2ccc(F)cc2)C1=O,99,-6,-3,0,0,-2,.
Cc1ccsc1/C=N/NC(=S)NCc1ccccc1,96,0,-1,-5,0,1,.
COc1cc(/C=N/Nc2ccccc2[N+](=O)[O-])cc(OC)c1O,85,0,12,39*,42,-3,49*
CN1CCN(c2nc(-c3ccccc3Cl)nc3ccccc23)CC1,97,-5,-19,0,0,6,.
SMILES,ABCB6 inh 2,Exocytosis inh,MT1-MMP act inh,DAGLB inh,FGF22 binding,VLA-4 inh,DAGLB inh conf
C[C@@H]1CN([C@@H](C)CO)C(=O)c2cc(C#CCN(C)C)cnc2O[C@H]1CN(C)Cc1ccc(-c2ccccc2)cc1,.,.,.,.,0,.,.
C[C@H](CO)N1C[C@H](C)[C@H](CN(C)Cc2cccnc2)OCc2cnnn2CCCC1=O,.,.,.,.,0,.,.
O=C(Cc1ccncc1)NCC[C@@H]1CC[C@@H](NC(=O)C2CCCCC2)[C@H](CO)O1,.,.,.,.,0,.,.
O=C(Cc1ccncc1)NCC[C@H]1CC[C@H](NC(=O)C2CCC2)[C@@H](CO)O1,.,.,.,.,0,.,.
C=CCc1cc(/C=C2/NC(=S)NC2=O)cc(OC)c1O,87,1,-34,-3,.,-8,.
CCN(CCCNc1cc2c(c(N)c1S(=O)(=O)O)C(=O)c1ccccc1C2=O)c1ccccc1,153,-2,17,36*,0,.,39*
Cc1ccccc1Nc1nnc(SCc2nc3ccccc3c(=O)[nH]2)s1,.,.,.,.,.,-4,.
COc1ccc(COC[C@@]23Oc4ccccc4[C@@H](NC(=S)N2C)[C@H]3CO[Si](C)(C)C(C)(C)C)cc1,.,.,.,.,-1,.,.
CO[C@@H](CN(C)C(=O)c1ccccc1F)[C@@H](C)CN([C@H](C)CO)S(=O)(=O)c1ccc(Cl)cc1,.,.,.,.,1,.,.
O=C(NC1Cc2ccccc2C1)[C@@H]1N[C@@H]2c3ccc(C4=CCCCC4)c(=O)n3C[C@@H]2[C@H]1CO,.,.,.,.,0,.,.
COc1ccc(N/C=C2\C(=O)CCc3c2oc2cc(Cl)c(O)c(Cl)c32)cc1,115,-8,-12,36*,0,-6,38*
C[C@H](CO)N1C[C@H](C)[C@@H](CN(C)S(=O)(=O)c2ccc(F)cc2)OCCCC[C@H](C)Oc2ccc(NC(=O)Nc3ccccc3)cc2C1=O,.,.,.,.,0,.,.
N/C(=N\OC(=O)/C=C/c1ccccc1Cl)c1cccnc1,97,-6,-1,.,0,-4,.
Cc1cccc(Nc2nc(NCc3ccco3)c3ccccc3n2)c1,82,22,-8,1,0,i,.
COC(=O)c1ccccc1NCc1cc(=O)oc2cc(O)c(O)cc12,109,-8,-1,48*,0,2,34*
Nc1nc(-c2ccccc2)c(N=Nc2cccnc2)s1,105,-6,19,51*,0,5,50*
CCCNC(=O)C[C@@H]1CC[C@H]2[C@@H](COc3ccc(NC(=O)c4ccccc4)cc3C(=O)N2C)O1,.,.,.,.,0,.,.
